In the EternaBench riboswitch data:

System: MS2 coat protein
Assay: apparent Kd, MS2 coat protein; higher = weaker binding; RNA-MaP array; FMN 200 µM where present
How it was run: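 Binding was read on Illumina sequencing-chip clusters where stalled E. coli RNA polymerase had transcribed each design. A titration of SNAP-549-labelled MS2 coat protein began at 0.7 or 1.5 nM and doubled to 3 µM, once without ligand and once with constant ligand, in 100 mM Tris-HCl pH 7.5, 80 mM KCl, 4 mM MgCl2, BSA, DTT, yeast tRNA and Tween-20. The apparent Kd is the median of filtered per-cluster binding-curve fits, based on green signal normalised to red-channel RNA signal and control-cluster median Fmax.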

[1] = designed as: OFF switch for flavin mononucleotide, no ligand
[2] = ligand present: flavin mononucleotide, designed as: OFF switch for flavin mononucleotide
[3] = designed as: ON switch for flavin mononucleotide, no ligand
[4] = ligand present: flavin mononucleotide, designed as: ON switch for flavin mononucleotide

AAGUGGUUUAUAUAUAUAGAAAUCAGAAGGCGUGACAUGAGGAUCACCCAUGUGUUCAGUCAUGACGAGGAUAUGACUAAUUGU
apparent Kd [1]: 69.9 nM | apparent Kd [2]: 85.4 nM

AAGUGGUUUAUAUAUAUAGAUAUCAGAAGGCGUGACAUGAGGAUCACCCAUGUGUACUGUCAUGACGAGGAUAUGACUAAUUGU
apparent Kd [1]: 24 nM | apparent Kd [2]: 19.5 nM

AAGUUGUCAGGAUAUCGUUAAUUUAGUUGUUUGUAUUAGUUCGAGAAGGGACAUGAGGAUCACCCAUGUUUGCA
apparent Kd [1]: 26.4 nM | apparent Kd [2]: 34 nM

AAGUUUGUACGAGGAUAUCAGUUGUUUCUAAAUUCAACAUGAGGAUCACCCAUGUAACAAUGGAGUGAGAAGGCGUGUGGGCAA
apparent Kd [3]: 740 nM | apparent Kd [4]: 554 nM

AAUAAACUCACAGGAUAUAGCAGAGGUCGCCUGAACUUACAGGCGACUAUGCUAGAAGGGUGACCACAUGAGGAUCACCCAUGU
apparent Kd [3]: 974 nM | apparent Kd [4]: 170 nM

AAUAAACUCACAGGAUAUAGCAGAGGUCGCGUAAACUUACAGGCGACGAUGCUAGAAGGGUGACCACAUGAGGAUCACCCAUGU
apparent Kd [3]: 871 nM | apparent Kd [4]: 118 nM

AAUAACAGAGGAUAUACUAUUUUAUGUGUUUAUUGUUUUAAACAUGAGGAUCACCCAUGUAGAAGGCUGAUUAA
apparent Kd [1]: 69.7 nM | apparent Kd [2]: 105 nM

AAUAACAGAGGAUAUACUAUUUUAUGUGUUUGUUAUUUUAAACAUGAGGAUCACCCAUGUAGAAGGCUGAUUAA
apparent Kd [1]: 42 nM | apparent Kd [2]: 44.6 nM

AAUAACAGAGGAUAUACUAUUUUAUGUGUUUGUUGUUUUAAACAUGAGGAUCACCCAUGUAGAAGGCUGAAUAA
apparent Kd [1]: 21 nM | apparent Kd [2]: 26 nM

AAUAACAGAGGAUAUACUGUUUUAUGUAUUUAUUAUUUUAAACAUGAGGAUCACCCAUGUAGAAGGCUGAUUGA
apparent Kd [1]: 33.7 nM | apparent Kd [2]: 29.8 nM

AAUAACAGAGGAUAUACUGUUUUAUGUGUUUGUUAUUUUAAACAUGAGGAUCACCCAUGUAGAAGGCUGAGUAA
apparent Kd [1]: 27.4 nM | apparent Kd [2]: 27 nM

AAUACACAUGAGGAUCACCCAUGUCAGGAUAUGCGGAAUAAGACUUUGGUCGAUAAAUGUAGAAGGGACGUUUA
apparent Kd [1]: 34.3 nM | apparent Kd [2]: 33.4 nM

AAUACAUGAGGAUCACCCAUGUAAAGUUCAAACAAUAUGAGUGAGGAUAUACUGAGUUAGUUAUGGUAGAAGGCACUGGGUACA
apparent Kd [3]: 23.1 nM | apparent Kd [4]: 21.8 nM

AAUAUAAAGAGCUGGUAAAACUCAACAUGAGGAUCACCCAUGUAGGAUAUCAGCACGAUAAGUGCUGAGAAGGACAUCCAGCUC
apparent Kd [1]: 16.3 nM | apparent Kd [2]: 17.1 nM

AAUAUAAGAGCUGGUAACUCAAGAACAUGAGGAUCACCCAUGUAGGAUAUCAGCACGAUAAGUGCUGAGAAGGACAUCCAGCUC
apparent Kd [1]: 15.3 nM | apparent Kd [2]: 19 nM

AAUAUAGAGCUGGAAAUAAAACUCACAUGAGGAUCACCCAUGUAGGAUAUCAGCACGAUAAGUGCUGAGAAGGACAUCCAGCUC
apparent Kd [1]: 15.2 nM | apparent Kd [2]: 15.2 nM

AAUAUGAGCUGGUUUAAAACUCAAACAUGAGGAUCACCCAUGUAGGAUAUCAGCACGAUAAGUGCUGAGAAGGACAUCCAGCUC
apparent Kd [1]: 15 nM | apparent Kd [2]: 18.9 nM

AAUAUGUUGCAGAAGGCCAUGUUGUGGUAGUACCUCAUGACAUGAGGAUCACCCAUGUUUGUGUUGGAGGAUAUGCAAUAUAUU
apparent Kd [1]: 37.7 nM | apparent Kd [2]: 201 nM

AAUAUGUUGCAGAAGGUUAUAUUUUUUUAGUACCUCAUGACAUGAGGAUCACCCAUGUAUUUGUUGAAGGAUAUGCAAUAUAUU
apparent Kd [1]: 23.1 nM | apparent Kd [2]: 20.8 nM

AAUCCACAUGAGGAUCACCCAUGUCAGGAUAUCGUGUCGCGGGUUUCGGUCCGUGAUGCGAGAAGGGACGGCUG
apparent Kd [1]: 31.9 nM | apparent Kd [2]: 53.1 nM

AAUCGGGAGCAGAAGGCAUGUAAUAAGACAUGAGGAUCACCCAUGUAGUUAAGGCGAAAGCCGCAUGAGGAUAUGCUCCCGUAA
apparent Kd [3]: 5.26 nM | apparent Kd [4]: 4.99 nM

AAUCUAUUUAUGGGAUUACAAUAUGAGGAUAUCAUUCAUCUAUACAUGAGGAUCACCCAUGUUACUGAGAAGGCAUAUAUAAUA
apparent Kd [3]: 14.1 nM | apparent Kd [4]: 9.85 nM

AAUGGCCAAGGAUAUGAGACCUAAAACAUGAGGAUCACCCAUGUGGACUCAGCCGCGUGGUCAGAAGGUGGAACCA
apparent Kd [1]: 13.8 nM | apparent Kd [2]: 14.8 nM

AAUGGGCACCAGAAGGACAUGAGGAUCACCCAUGUAGGAUAUGGGCGUUGAAGAUGUCUGAUCGAGUUGCUGGAAAGAUAUGGG
apparent Kd [3]: 311 nM | apparent Kd [4]: 73.4 nM

AAUGGGUGUGUGAGGAUAUACGAUGGCAGUUGCCAGUAGAAGGUACAUGAGGAUCACCCAUGUGUCCAAAAGUG
apparent Kd [1]: 13.2 nM | apparent Kd [2]: 16 nM

AAUUAACACCAGAAGGACAUGAGGAUCACCCAUGUAGGAUAUGGGAGUGGGUCCGUUGGAGUUGGCCCGUCUCUGCGGGCUCGA
apparent Kd [3]: 79.1 nM | apparent Kd [4]: 8.95 nM

AAUUAACUCACAGGAUAUAGCAGAGGUCGCGUAAACUUACAGGCGACGAGGCUAGAAGGGUGACCACAUGAGGAUCACCCAUGU
apparent Kd [3]: 648 nM | apparent Kd [4]: 98.8 nM
